Data on one molecule can be found in ChEMBL document CHEMBL3351898, “4-Aminoquinoline-pyrimidine hybrids: synthesis, antimalarial activity, heme binding and docking studies” (Eur J Med Chem, 2015).

In series [1] the test system is Vero. Briefly: Cytotoxicity against African green monkey Vero cells after 72 hrs by neutral red assay. It counts as cell-based, Chlorocebus sabaeus. The settings on record: vero; in the assay text read “after 48 hrs” for “after 72 hrs”. The essentials: (§1)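 Vero cells (monkey kidney […]) were seeded at 25,000 cells/well and incubated 24 h, then exposed to a range of compound concentrations for 48 h. Viable cells were counted by Neutral Red assay, and IC50 was obtained from dose-response curves.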

Series [2] deals with Vero. Put plainly: Cytotoxicity against African green monkey Vero cells up to 20 uM after 72 hrs by neutral red assay. It counts as cell-based. The following applies: chlorocebus sabaeus, 48 h, in the assay text read “48 hrs” for “72 hrs”. The essentials: as §1
Series [3] has as its system Plasmodium berghei. Briefly: Antimalarial activity against Plasmodium berghei infected in mouse assessed as reduction in parasitemia at 33.3 mg/kg/day, po dosed on days 0, 1 and 2 post infection measured on day 5. It is filed as functional. The settings on record: 120 h. The essentials: (§2)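 P. berghei-infected mice were given the compound orally at 11.1, 33.3 or 100 mg/kg × 3 days. Vehicle and chloroquine groups were included. Parasitemia was read on days 5 and 7, and % suppression was calculated with mean parasitemia in the vehicle control taken as 100%. Mean survival time was also recorded.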

Series [4] has as its system Plasmodium berghei. Briefly: Antimalarial activity against Plasmodium berghei infected in mouse assessed as reduction in parasitemia at 11.1 mg/kg/day, po dosed on days 0, 1 and 2 post infection measured on day 5. It is filed as functional. The following applies: 120 h. The essentials: as §2
Series [5] in a line: Resistance index, ratio of IC50 for chloroquine-resistant Plasmodium falciparum W2 to IC50 for chloroquine-sensitive Plasmodium falciparum D6. It counts as functional.
The subject of series [6] is Plasmodium berghei. Briefly: Antimalarial activity against Plasmodium berghei infected in mouse assessed as reduction in parasitemia at 33.3 mg/kg/day, po dosed on days 0, 1 and 2 post infection measured on day 7. It counts as functional. The settings on record: 168 h. The essentials:
as §2

In series [7] the test system is Plasmodium falciparum. Briefly: Antimalarial activity against chloroquine-sensitive Plasmodium falciparum D6 assessed as inhibition of parasite growth after 72 hrs by parasite LDH release assay. It counts as functional, organism-based. The settings on record: D6, 72 h. The essentials:
(§3)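 Asexual P. falciparum cultures at 2% parasitemia and 2% hematocrit in RPMI 1640 with 10% human serum and amikacin were added to serially diluted compound. Plates were incubated 72 h at 37 °C under 90% N2/5% O2/5% CO2. Growth was read by pLDH: Malstat reagent 30 min at room temperature, then NBT/PES 1 h in the dark. IC50 taken from dose-response curves; chloroquine and pyrimethamine controls.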
On the technique in general: LDH leaks from cells whose membrane has failed.

Series [8] deals with Plasmodium berghei. Put plainly: Antimalarial activity against Plasmodium berghei infected in mouse assessed as reduction in parasitemia at 100 mg/kg/day, po dosed on days 0, 1 and 2 post infection measured on day 5. The settings on record: 120 h. It is filed as functional. The essentials: as §2
Series [9] is described as follows: Selectivity index, ratio of IC50 for African green monkey Vero cells to IC50 for chloroquine-sensitive Plasmodium falciparum D6. The following applies: read-out: Ratio IC50. It counts as toxicity, cell-based. The essentials:
(§4)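 Vero cells seeded at 25,000 cells/well and grown 24 h, then exposed to a range of compound concentrations for 48 h. Viability measured by Neutral Red uptake; IC50 from dose-response curves. SI calculated as Vero IC50 divided by antiplasmodial IC50 for the named strain.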

For series [10], the system named is Plasmodium berghei. Briefly: Antimalarial activity against Plasmodium berghei infected in mouse assessed as mean survival time at 100 mg/kg/day, po dosed on days 0, 1 and 2 post infection. It is filed as functional. The essentials:
(§5)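 P. berghei-infected mice dosed orally with test agent at 11.1, 33.3 or 100 mg/kg, once daily for 3 days; vehicle and chloroquine controls. Mean survival time recorded; parasitemia on days 5 and 7 expressed as % suppression, taking mean vehicle-control parasitemia as 100%.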

Series [11] deals with Plasmodium berghei. Briefly: Antimalarial activity against Plasmodium berghei infected in mouse assessed as mean survival time at 11.1 mg/kg/day, po dosed on days 0, 1 and 2 post infection. It is filed as functional. The essentials:
as §5

The test system of series [12] is Plasmodium berghei. Briefly: Antimalarial activity against Plasmodium berghei infected in mouse assessed as reduction in parasitemia at 100 mg/kg/day, po dosed on days 0, 1 and 2 post infection measured on day 7. It counts as functional. The following applies: 168 h. The essentials:
as §2

Series [13] relates to Plasmodium falciparum. Put plainly: Antimalarial activity against chloroquine-resistant Plasmodium falciparum W2 assessed as inhibition of parasite growth after 72 hrs by parasite LDH release assay. The following applies: W2, 72 h. It is filed as functional, organism-based. The essentials:
as §3

A short description of series [14]: Selectivity index, ratio of IC50 for African green monkey Vero cells to IC50 for chloroquine-resistant Plasmodium falciparum W2. It is filed as toxicity, cell-based. The following applies: read-out: Ratio IC50. The essentials: as §4
The subject of series [15] is Plasmodium berghei. Briefly: Antimalarial activity against Plasmodium berghei infected in mouse assessed as mean survival time at 33.3 mg/kg/day, po dosed on days 0, 1 and 2 post infection. It counts as functional. The essentials:
as §5

Bounds are passed on as bounds.

Broadly, the IC50 is the midpoint of a concentration-inhibition curve. As usually defined, the inhibition in vivo is the percentage by which the read-out fell short of the control.

For `COc1cc(Nc2ccnc(NCCNc3ccnc4cc(Cl)ccc34)n2)cc(OC)c1`, the IC50 result with Vero [1] is “Not Active”; in the series with Plasmodium falciparum [7], 33 nM; in the series on Plasmodium falciparum [13], 58 nM. For the same molecule, in the series with Vero [2], the Activity entry was “Non-toxic”. Moreover, the inhibition in vivo at 33.3 mg/kg/day in the series with Plasmodium berghei [3] worked out at 15.1%; with Plasmodium berghei [6], 6.2%. Moreover, the inhibition in vivo at 11.1 mg/kg/day in the series on Plasmodium berghei [4] turned out to be 1.77%. In [5], the Ratio IC50 stood at 1.75. For the same molecule, the inhibition in vivo at 100 mg/kg/day in the series with Plasmodium berghei [8] was 42.1%; in the series with Plasmodium berghei [12], 10.4%. The selectivity ratio in series [9] was greater than 606; in [14] it was greater than 345. Further, the MST stood at 9 days in the series with Plasmodium berghei [10], 5 days in the series with Plasmodium berghei [11] and 8.6 days in the series on Plasmodium berghei [15].
